Bcl-xL primary = Bcl-xL (human) inhibition; hit rate 0.7% among 320,000; GST-Bcl-xL / FITC-Bim BH3 peptide fluorescence polarization; inhibition, % at 10.9 µM; AID 2129;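 active means inhibition above the mean of all tested compounds plus 3 SD, cutoff set per campaign, cut at about 30% in these data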;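 further: 0% = DMSO wells and 100% = unlabeled Bim-BH3 peptide competitor; inhibitors lower millipolarization by displacing the labeled peptide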
IMP-1 inhibitor = inhibitors of Pseudomonas aeruginosa IMP-1 metallo-beta-lactamase. purified IMP-1, nitrocefin hydrolysis, epi-absorbance fluorescence. inhibition, % at 5.6 µM. hit rate 0.45% among 290,000. AID 1556;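 active means inhibition above the mean plus 3 SD of all compounds in the same screening run, cut at about 4.5% in these data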;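 further: 0% = IMP-1 with DMSO and 100% = DMSO wells lacking enzyme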
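System: purified IMP-1 / Input: IMP-1 dispensed at 0.2 nM / Medium: 50 mM HEPES pH 7.1, 50 µM ZnSO4, 0.05% Brij 35 / Timing: 15 min enzyme–compound preincubation, then 25 min nitrocefin reaction, 25 °C / Technique: plate fluorescence quenching by hydrolysis product, ex 480/em 530 nm / Repeats: singlicate testing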
MEX-5 binding = C. elegans MEX-5 TCR-2 RNA binding activity; activity score (negative = inhibition of binding), % at 10 µM; Q9XUB2; AID 1832; hit rate 0.38% among 300,000; MEX-5/FITC-TCR2 RNA binding, fluorescence polarization; hits give low values;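 active means inhibition past about -25% in most replicates, and total fluorescence under double the plate's negative control median, limit read from the data; inconclusive means replicates evenly split on the limit, or fluorescence at least double controls; inactive means too little inhibition in most replicates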;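 further: 0% = DMSO and -100% = 5 µM competing unlabeled TCR2 RNA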
VIM-2 inh = blocks Pseudomonas aeruginosa VIM-2 metallo-beta-lactamase | purified VIM-2, nitrocefin hydrolysis, epi-absorbance fluorescence | inhibition, % at 5.6 µM | hit rate 0.89% among 290,000 | AID 1527;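 active means inhibition above the mean of all tested compounds plus 3 SD, cutoff set per screening run, cut at about 7.5% in these data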;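 further: red hydrolysis product quenches plate fluorescence so inhibitors raise well fluorescence; 0% = enzyme with DMSO and 100% = DMSO without enzyme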
GLD-1 TGE inh = GLD-1-TGE RNA interaction inhibition (C. elegans). inhibition, % at 5.96 µM. purified GLD-1 + fluorescein TGE RNA, fluorescence polarization. AID 2280. Q17339. hit rate 0.44% among 320,000;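 active means percent inhibition above a per-plate cutoff, the plate mean of test compounds plus 3 SD, cut at about 30% in these data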;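 further: 0% = DMSO wells with GLD-1 and probe and 100% = wells lacking GLD-1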
Target sequence (Q17339 whole entry, looked up): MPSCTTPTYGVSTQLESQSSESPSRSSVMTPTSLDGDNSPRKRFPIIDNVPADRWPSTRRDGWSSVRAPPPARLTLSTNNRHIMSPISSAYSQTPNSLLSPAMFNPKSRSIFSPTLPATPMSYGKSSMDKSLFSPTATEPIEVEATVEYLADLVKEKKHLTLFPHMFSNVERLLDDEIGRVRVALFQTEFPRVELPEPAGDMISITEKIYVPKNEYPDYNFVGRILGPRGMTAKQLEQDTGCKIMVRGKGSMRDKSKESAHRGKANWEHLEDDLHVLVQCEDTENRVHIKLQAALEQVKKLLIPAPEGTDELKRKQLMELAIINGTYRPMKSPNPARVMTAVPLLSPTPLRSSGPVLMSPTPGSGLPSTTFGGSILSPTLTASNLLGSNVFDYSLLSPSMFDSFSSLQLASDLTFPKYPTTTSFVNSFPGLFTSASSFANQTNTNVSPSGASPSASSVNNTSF
EBV gp42 block = blocks Epstein-Barr virus glycoprotein 42 binding; Q1HVG2; Fluorescence polarization binding assay, mP read-out; inhibition, % (tested at 21.74 µM); hit rate 0.42% among 220,000; AID 1085; in the data active means inhibition above about 50%
Target sequence (Q1HVG2 whole entry, looked up): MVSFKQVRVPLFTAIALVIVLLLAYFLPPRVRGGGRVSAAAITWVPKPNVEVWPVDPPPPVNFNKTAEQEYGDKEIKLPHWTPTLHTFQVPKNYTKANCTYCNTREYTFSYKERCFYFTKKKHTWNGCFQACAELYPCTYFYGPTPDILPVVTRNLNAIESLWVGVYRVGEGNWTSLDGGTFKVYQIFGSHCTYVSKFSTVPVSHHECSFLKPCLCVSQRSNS
* hit, by the source's call; ? = inconclusive; · = not tested or not shown. Rows were chosen to be rich in hits. Some 2.2% of all compounds tested hit in one or more screens of this group.

SMILES | Bcl-xL primary | IMP-1 inhibitor | MEX-5 binding | VIM-2 inh | GLD-1 TGE inh | EBV gp42 block
Nc1c(C(=O)O)ccc2c1C(=O)c1ccccc1C2=O | 13 | -4 | -13 | 2 | 8 | -6
Cc1nn(-c2ccccc2)c2c1C(c1ccc([N+](=O)[O-])cc1)N1C(=N2)C(=O)Nc2ccccc21 (stereo not drawn) | 3 | -3 | 0 | -1 | 1 | -15
CN(C)c1ncnc2c1NC1=C(S2)C(=NCCCC(=O)O)CC(C)(C)C1 | 32* | -2 | -11 | 1 | 3 | 50
COc1ccc2nc(SCC(=O)N3CCCCC3)c(C#N)cc2c1 | 2 | -4 | -8 | -2 | 4 | -16
COc1ccc(CCC(=O)Nc2sc(C(=O)N(C)C)c(C)c2C#N)cc1 | · | -1 | 1 | -4 | · | ·
N#Cc1sc2nc3c(cc2c1N)CCCC3 | 9 | 17* | -2 | -1 | 3 | 10
CCc1ccc(NC(=O)CS(=O)CC(=O)Nc2ccc(N3CCOCC3)cc2)cc1 (stereo not drawn) | 1 | 36* | -1 | -1 | 5 | ·
Fc1ccc(NCc2cccnc2)cc1F | 64* | -3 | ? | -1 | 24 | 115*
CC(C)(C)NC(=O)c1ccc(C(=O)NC(C)(C)C)cc1 | · | -3 | -1 | -2 | · | -13
CCCCNC(=O)CN1C(=O)c2cccc(N)c2C1=O | · | -2 | -9 | -7 | · | 63*
CC(C)CN(C(=O)COC(=O)CCCc1c[nH]c2ccccc12)c1c(N)n(Cc2ccccc2)c(=O)[nH]c1=O | 1 | -2 | -1 | 1 | 2 | ·
COCCn1cnc2c1c(=O)[nH]c(=O)n2Cc1ccccc1 | 5 | -2 | 2 | -2 | -6 | ·
Cc1ccc(-n2nc3c(c2NC(=O)CC(C)C)CS(=O)(=O)C3)c(C)c1 | 2 | -5 | -3 | -1 | 6 | ·
O=C(O)c1ccc(NS(=O)(=O)c2ccc3c(c2)C(=O)c2ccccc2C3=O)cc1 | 37* | 0 | ? | 4 | 22 | 5
CC(NC(=O)C1CCN(C(=O)c2cccs2)CC1)c1ccc(S(N)(=O)=O)cc1 (stereo not drawn) | -1 | · | · | · | -2 | ·
Cc1csc(NC(=O)c2cc(C)on2)n1 | -2 | · | · | · | 2 | ·
Cn1c(N=Nc2ccc(N3CCOCC3)cc2)[n+](C)c2ccccc21 | · | -14 | -31* | -4 | · | -1
COc1ccc(/C=C2\C(=O)OCc3cc(OC)c(OC)cc32)cc1OC | -10 | -3 | 1 | 2 | 8 | -3
COc1cccc(/C=N/N2CCOCC2)c1O | -2 | -1 | 1 | -1 | 6 | 6
Cc1ccccc1-c1cc(C(=O)NCc2cccc(Br)c2)n(CC2CC(c3cccnc3)=NO2)n1 (stereo not drawn) | · | · | · | · | 9 | ·
CCN1C(=O)c2cccc3c(Cl)ccc(c23)C1=O | 4 | -2 | 0 | -2 | 3 | 7
Cc1ccc2nc(Nc3ccc(F)cc3)c3nncn3c2c1 | -15 | 7.6* | -4 | 1 | -12 | ·
Oc1ccc(/C=N/NC(=S)Nc2cccnc2)c(O)c1O | · | 2 | -43* | 1 | · | 15
Cc1c(CCC(=O)NCCCn2ccnc2)c(=O)oc2c(C)c3oc4c(c3cc12)CCCC4 | 4 | -3 | 0 | 9.6* | -1 | ·
CNCc1ccccc1Sc1ccc(O)c(O)c1 | 15 | -3 | -54* | -2 | 7 | -16
SMILES | Bcl-xL primary | IMP-1 inhibitor | MEX-5 binding | VIM-2 inh | GLD-1 TGE inh | EBV gp42 block
O=C(O)c1ccccc1C(=O)N1CCN(c2ccccc2)CC1 | 3 | 1 | -3 | -1 | 8 | 0
CC(C)CC1=C/C(=C/c2ccc(-c3ccccc3)o2)C(=O)O1 | 4 | 4.9* | 0 | -3 | -4 | -13
Cn1c(C(C#N)C2=C(Cl)C(=O)N(c3ccccc3)C2=O)nc2ccccc21 (stereo not drawn) | 50* | 3 | · | 1 | 45* | 20
CC(C)(C)OC(=O)NCCCC1=CC2=CC(=O)C(C)(OC(=O)c3ccc(Cl)nc3)C(=O)C2=CO1 (stereo not drawn) | 80* | · | ? | · | 93* | ·
Oc1sc(C=Nc2ccc(F)cc2)c2ccccc12 | -11 | 13* | -20 | 6 | -116 | 5
Cc1ccc(-c2nc(C=Nc3ccc(O)cc3)c(O)o2)cc1 | · | 0 | -37* | -3 | · | 30
N=c1c(S(=O)(=O)c2ccccc2)cc2c(=O)n3ccccc3nc2n1CCCN1CCOCC1 | 18 | -1 | -2 | 9.2* | 10 | ·
CC(C)OC(=O)c1c2c(n3ccccc13)C(=O)c1ccccc1C2=O | 89* | 2 | -31* | 0 | -7 | 88*
Cc1cc2c(c(=O)o1)C(CCC1CCCCC1)C(C#N)=C(N)O2 (stereo not drawn) | -9 | 11* | 6 | -2 | -20 | -30
CCN1CCc2c(sc(NC(=O)c3ccc(S(=O)(=O)N4CCOCC4)cc3)c2C(N)=O)C1 | 9 | -2 | -6 | 3 | 15 | -3
NC(=O)c1ccccc1NC(=O)/C=C/c1ccccc1 | -7 | -4 | -5 | -2 | 3 | -1
Cc1cc(C(=O)CN2C(=O)C(=O)N(Cc3ccco3)C2=O)c(C)n1CCc1ccc(F)cc1 | -3 | · | · | · | 8 | ·
CCn1c(C)cc(C=C2C(=O)c3ccccc3C2=O)c1C | · | -1 | -8 | 1 | · | 107*
CCN(CC)S(=O)(=O)c1cc(NC(=O)CN2CCN(c3ccccn3)CC2)ccc1C | -4 | -2 | -1 | 1 | 5 | -10
CCOC(=O)Cn1c(=O)c(-c2ccccc2N)nc2ccccc21 | 1 | · | 1 | · | -5 | -11
O=C(N/N=C/c1ccoc1)c1ccccc1O | 4 | -3 | -1 | -6 | 1 | ·
Cc1ccccc1-n1c(-c2ccoc2C)n[nH]c1=S | -2 | -3 | 0 | 8.6* | 0 | 0
CN(C)c1ccc(/C=N/Nc2ccc(-n3ccnc3)nn2)cc1 | 2 | -2 | -4 | 8.2* | -3 | -3
COc1ccc(C(Cl)=C(c2ccc(OC)cc2)c2ccc(OC)cc2)cc1 | 2 | 12* | -1 | 0 | 2 | -10
O=C1C(=O)N(c2ccccn2)C(c2cccc([N+](=O)[O-])c2)/C1=C(/O)c1ccc(Br)cc1 (stereo not drawn) | -3 | 0 | -1 | -2 | 1 | ·
CC(C)OCCCn1c(=N)c(S(=O)(=O)c2ccccc2)cc2c(=O)n3ccccc3nc21 | 11 | -3 | 0 | -1 | -1 | ·
